Source: ChEMBL document CHEMBL1125559, “Analogues of platelet activating factor. 7. Bis-aryl amide and bis-aryl urea receptor antagonists of PAF” (J Med Chem, 1992)

Key:
Mus musculus [1] = assay: Compound was evaluated for PAF-induced lethality in mouse (intraperitoneally at a dose of 1.0 mg/kg in saline 0.5 hr before lethal intravenous PAF challenge 75-150 mg/kg); assay type: ADME, organism-based; set-up: dose 1 mg/kg, route intraperitoneal; details: in vivo
In short: (§1)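 Female Swiss-Webster mice (20-25 g) received test compound ip in saline (10 mL/Kg); controls got saline alone. The PAF dose was chosen daily from small pilot groups. Survival was scored at 1.5 h and recorded as dead/total.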

Mus musculus [2] = assay: Compound was evaluated for PAF-induced lethality in mouse (intraperitoneally at a dose of 1.0 mg/kg in saline 0.5 hr before lethal intravenous PAF challenge 75-150 mg/kg); 8/13; assay type: ADME, organism-based; set-up: dose 1 mg/kg, route intravenous; details: in vivo; in short: as §1
Oryctolagus cuniculus [3] = species: Oryctolagus cuniculus; assay: Concentration required to inhibit PAF (5*10e-8 M) induced platelet aggregation in rabbit platelet rich plasma(PRP) by 50%; assay type: functional, organism-based
In short: (§2)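 Rabbit PRP came from blood spun at 800 rpm for 15 min at room temperature, with platelet counts of 350 000–550 000/µL. PRP was equilibrated 1–2 min at 37 °C in an aggregometer. It was preincubated 5 min with test compound (final 10^-8 to 10^-5 M; methanol stock diluted in saline) or saline, then challenged with L-C16-PAF. IC50 was taken from concentration–response curves of aggregation magnitude and averaged over separate determinations.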

Mus musculus [4] = assay: Compound was evaluated for PAF-induced lethality in mouse (intraperitoneally at a dose of 1.0 mg/kg in saline 0.5 hr before lethal intravenous PAF challenge 75-150 mg/kg); 8/12; assay type: ADME, organism-based; set-up: dose 1 mg/kg, route intravenous; details: in vivo; in short: as §1
Mus musculus [5] = assay: Compound was evaluated for PAF-induced lethality in mouse (intraperitoneally at a dose of 1.0 mg/kg in saline 0.5 hr before lethal intravenous PAF challenge 75-150 mg/kg); 2/10; assay type: ADME, organism-based; set-up: dose 1 mg/kg; details: in vivo; in short: as §1
Mus musculus [6] = assay: Compound was evaluated for PAF-induced lethality in mouse (intraperitoneally at a dose of 1.0 mg/kg in saline 0.5 hr before lethal intravenous PAF challenge 75-150 mg/kg); 4/12; assay type: ADME, organism-based; set-up: dose 1 mg/kg; details: in vivo; in short: as §1
Mus musculus [7] = assay: Compound was evaluated for PAF-induced lethality in mouse (intraperitoneally at a dose of 1.0 mg/kg in saline 0.5 hr before lethal intravenous PAF challenge 75-150 mg/kg); 12/39; assay type: ADME, organism-based; set-up: dose 1 mg/kg; details: in vivo; in short: as §1
Mus musculus [8] = assay: Compound was evaluated for PAF-induced lethality in mouse (intraperitoneally at a dose of 1.0 mg/kg in saline 0.5 hr before lethal intravenous PAF challenge 75-150 mg/kg); 5/12; assay type: ADME, organism-based; set-up: dose 1 mg/kg, route intravenous; details: in vivo; in short: as §1
Mus musculus [9] = assay: Compound was evaluated for PAF-induced lethality in mouse (intraperitoneally at a dose of 1.0 mg/kg in saline 0.5 hr before lethal intravenous PAF challenge 75-150 mg/kg); 11/15; assay type: ADME, organism-based; set-up: dose 1 mg/kg; details: in vivo; in short: as §1
Mus musculus [10] = assay: Compound was evaluated number of mouse dead out of total (intraperitoneally at a dose of 1.0 mg/kg in saline 0.5 hr before lethal intravenous PAF challenge 75-150 mg/kg)''; 6/12; assay type: ADME, organism-based; set-up: dose 1 mg/kg, route intravenous; details: in vivo; in short: as §1
Oryctolagus cuniculus [11] = species: Oryctolagus cuniculus; assay: Concentration required to inhibit PAF (5*10e-8 M) induced platelet aggregation in rabbit platelet rich plasma(PRP) by 50% at 10 uM; assay type: functional
Oryctolagus cuniculus [12] = species: Oryctolagus cuniculus; assay: Concentration required to inhibit PAF (5*10e-7 M) induced platelet aggregation in rabbit platelet rich plasma(PRP) by 50%; assay type: functional, organism-based; in short: as §2
Mus musculus [13] = assay: Compound was evaluated for PAF-induced lethality in mouse (intraperitoneally at a dose of 1.0 mg/kg in saline 0.5 h before lethal intravenous PAF challenge 75-150 mg/kg); 12/14; assay type: ADME, organism-based; set-up: dose 1 mg/kg; details: in vivo; in short: as §1

CCCCCCCCCCCCCCOc1ccc(CN(C(=O)NC)c2cccc(C[n+]3csc(C)c3)c2)cc1.[Br-] showed a Lethality (Mus musculus [1]) of 62%, a Dead/total (Mus musculus [2]) of 8 and an IC50 (Oryctolagus cuniculus [3]) of 0.53 µM.

CCCCCCCCCCCCCCCCOc1ccc(CC(=O)Nc2cccc(C[n+]3csc(C)c3)c2)cc1 showed an IC50 (Oryctolagus cuniculus [3]) of 5.3 µM.

CCCCCCCCCCCCCCOc1ccc(CC(=O)Nc2ccc(C[n+]3csc(C)c3)cc2)cc1.[Br-] was tested, and the Lethality (Mus musculus [1]) was 80%, the IC50 (Oryctolagus cuniculus [3]) was 0.6 µM and the Dead/total (Mus musculus [4]) was 8.

CCCCCCCCCCCCCCOc1cccc(OP(=O)([O-])Oc2cccc(C[n+]3csc(C)c3)c2)c1C(=O)OC gave a Lethality (Mus musculus [1]) of 15%.

For COc1cc([C@H]2CC[C@H](c3cc(OC)c(OC)c(OC)c3)O2)cc(OC)c1OC, the IC50 (Oryctolagus cuniculus [3]) was 1.6 µM.

For CCCCCCCCCCCCCCOc1cc(CN(C(C)=O)c2cccc(C[n+]3csc(C)c3)c2)cc(OC)c1, the IC50 (Oryctolagus cuniculus [3]) was 0.96 µM.

For CCCCCCCCCCCCCCOc1c(C)cccc1CN(C(C)=O)c1cccc(C[n+]2csc(C)c2)c1.[Br-], the Lethality (Mus musculus [1]) was 20%, the IC50 (Oryctolagus cuniculus [3]) was 3.2 µM and the Dead/total (Mus musculus [5]) was 2.

CCCCCCCCCCCCCCOc1c(C)cc(CN(C(C)=O)c2cccc(C[n+]3csc(C)c3)c2)cc1C was tested, and the IC50 (Oryctolagus cuniculus [3]) was 0.71 µM.

With CCCCCCCCCCCCCCOc1cc(CN(C(C)=O)c2cccc(C[n+]3csc(C)c3)c2)ccc1OC.[Br-] the Lethality (Mus musculus [1]) was 27%, the IC50 (Oryctolagus cuniculus [3]) was 0.37 µM and the Dead/total (Mus musculus [6]) was 4.

With CCCCCCCCCCCCCCOc1ccc(CNC(=O)c2ccc(C[n+]3csc(C)c3)cc2)cc1.[Br-] the Lethality (Mus musculus [1]) was 31%, the IC50 (Oryctolagus cuniculus [3]) was 2.9 µM and the Dead/total (Mus musculus [7]) was 12.

For CCCCCCCCCCCCCCCCOc1ccc(OCC(=O)Nc2cccc(C[n+]3csc(C)c3)c2)cc1, the IC50 (Oryctolagus cuniculus [3]) was 5 µM.

Work on CCCCCCCCCCCCCCOc1ccc(N(Cc2cccc(C[n+]3csc(C)c3)c2)C(C)=O)cc1 yielded an IC50 (Oryctolagus cuniculus [3]) of 1 µM.

CCCCCCCCCCCCCCOc1ccc(CNc2cccc(C[n+]3csc(C)c3)c2)cc1.[Br-] was tested, and the Lethality (Mus musculus [1]) was 42%, the IC50 (Oryctolagus cuniculus [3]) was 7.1 µM and the Dead/total (Mus musculus [8]) was 5.

With CCCCCCCCCCCCCCOc1cccc(CN(C(C)=O)c2cccc(C[n+]3csc(C)c3)c2)c1 the IC50 (Oryctolagus cuniculus [3]) was 0.74 µM.

CCCCCCCCCCCCCCOc1ccc(CNC(=O)c2cccc(C[n+]3csc(C)c3)c2)cc1OC was tested, and the IC50 (Oryctolagus cuniculus [3]) was 0.96 µM.

For CCCCCCCCCCCCCCOc1cc(OC)ccc1CN(C(C)=O)c1cccc(C[n+]2csc(C)c2)c1.[Br-], the Lethality (Mus musculus [1]) was 73%, the IC50 (Oryctolagus cuniculus [3]) was 1.4 µM and the Dead/total (Mus musculus [9]) was 11.

In the case of CCCCCCCCCCCCCCOc1ccc(CN(C(C)=O)c2cccc(C[n+]3csc(C)c3)c2)cc1OC, the IC50 (Oryctolagus cuniculus [3]) is reported as 0.32 µM.

CCCCCCCCCCCCCCOc1cccc(C(=O)Nc2cccc(C[n+]3csc(C)c3)c2)c1 showed an IC50 (Oryctolagus cuniculus [3]) of 4.2 µM.

Compound CCCCCCCCCCCCCCOc1ccc(CC(=O)Nc2cccc(C[n+]3csc(C)c3)c2)cc1.[Br-] has a Lethality (Mus musculus [1]) of 50%, an IC50 (Oryctolagus cuniculus [3]) of 0.31 µM and a Dead/total (Mus musculus [10]) of 6.

CCCCCCCCCCCCCCOc1cc(CNC(=O)c2cccc(C[n+]3csc(C)c3)c2)cc(OC)c1.[Br-] was tested, and the Inhibition (Oryctolagus cuniculus [11]) was 43%.

CCCCCCCCCCCCCCOc1ccc(CCN(C(C)=O)c2cccc(C[n+]3csc(C)c3)c2)cc1 showed an IC50 (Oryctolagus cuniculus [12]) of 4.3 µM.

For CCCCCCCCCCCCCCOc1cc(CN(C(C)=O)c2cccc(C[n+]3csc(C)c3)c2)ccc1C.[Br-], the Lethality (Mus musculus [1]) was 86%, the IC50 (Oryctolagus cuniculus [3]) was 6.7 µM and the Dead/total (Mus musculus [13]) was 12.

In the case of Cc1nnc2n1-c1sc(CCC(=O)N3CCOCC3)cc1C(c1ccccc1Cl)=NC2 [APAFANT], the IC50 (Oryctolagus cuniculus [3]) is reported as 0.34 µM.
